Results: ChEMBL document CHEMBL1125740, “Heterocyclic quinones. 17. A new in vivo active antineoplastic drug: 6,7-bis(1-aziridinyl)-4-[[3-(N,N-dimethylamino)propyl]amino]-5,8- quinazolinedione” (J Med Chem, 1991)
“And” between values parts separate entries of the source, which are not always exact repeats. Equal values may be shown once.

Experiments:
[1] = system: L1210; experiment: Inhibitory activity against L1210 cell growth; type: functional, cell-based; settings: Mus musculus
How it was run: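 L1210 cells were grown in RPMI 1640 with 2 mM glutamine and 20% heat-inactivated horse serum at 37 °C under 5% CO2. Drug was added in DMSO (0.5% final) to exponential cells seeded at 0.8×10^5 cells/mL. Coulter counts were done in triplicate at 48 h. IC50 was taken from a regression of probit % growth inhibition against log dose, from one experiment.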

[2] = system: P388; experiment: Compound was evaluated in vivo for antitumor activity after intraperitoneal administration against P388/L-PAM(12 for median day of death at an optimal dose of 1 mg/kg/injection; type: functional, Mus musculus
[3] = system: P388; experiment: Compound was evaluated in vivo for antitumor activity after intraperitoneal administration against P388/L-PAM(12 for mortality range at an optimal dose of 5 mg/kg/injection; type: functional, Mus musculus
[4] = system: P388; experiment: Compound was evaluated in vivo for antitumor activity after intraperitoneal administration against P388/L-PAM(12) for tumor free survivors at an optimal dose of 1 mg/kg/injection; type: functional, Mus musculus
[5] = system: P388; experiment: Compound was evaluated in vivo for antitumor activity after intraperitoneal administration against P388 (1303) for median day of death at an optimal dose of 5 mg/kg/injection; type: functional, Mus musculus
[6] = system: P388; experiment: Compound was evaluated in vivo for antitumor activity after intraperitoneal administration against P388 (1303) for change in body weight at an optimal dose of 5 mg/kg/injection; type: functional, Mus musculus
[7] = system: P388; experiment: Compound was evaluated in vivo for antitumor activity after intraperitoneal administration against P388 (1303) for % increase in life span at an optimal dose of 5 mg/kg/injection; type: functional; settings: Mus musculus, P388, ip
[8] = system: P388; experiment: (§1) Compound was evaluated in vivo for antitumor activity after intraperitoneal administration against P388/L-PAM(14) for mortality range at an optimal dose of 5 mg/kg/injection; type: functional, Mus musculus
[9] = system: P388; experiment: (§2) Compound was evaluated in vivo for antitumor activity after intraperitoneal administration against P388/L-PAM(14) for % increase in life span at an optimal dose of 5 mg/kg/injection; type: functional; settings: Mus musculus, P388, ip
[10] = system: P388; experiment: Compound was evaluated in vivo for antitumor activity after intraperitoneal administration against P388/L-PAM(14) for median day of death at an optimal dose of 5 mg/kg/injection; type: functional, Mus musculus
[11] = system: P388; experiment: Compound was evaluated in vivo for antitumor activity after intraperitoneal administration against P388/L-PAM(12 for change in body weight at an optimal dose of 1 mg/kg/injection; type: functional, Mus musculus
[12] = system: P388; experiment: Compound was evaluated in vivo for antitumor activity after intraperitoneal administration against P388/L-PAM(12) for % increase in life span at an optimal dose of 1 mg/kg/injection; type: functional; settings: Mus musculus, P388, ip
[13] = system: P388; experiment: (§3) Compound was evaluated in vivo for antitumor activity after intraperitoneal administration against P388/L-PAM(14) for tumor free survivors at an optimal dose of 5 mg/kg/injection; type: functional, Mus musculus
[14] = system: P388; experiment: Compound was evaluated in vivo for antitumor activity after intraperitoneal administration against P388 (1303) for mortality range at an optimal dose of 5 mg/kg/injection; type: functional, Mus musculus
[15] = system: P388; experiment: Compound was evaluated in vivo for antitumor activity after intraperitoneal administration against P388/L-PAM(12) for total dose at an optimal dose of 5 mg/kg/injection; type: functional, Mus musculus
[16] = system: P388; experiment: Compound was evaluated in vivo for antitumor activity after intraperitoneal administration against P388 (1303) for tumor free survivors at an optimal dose of 5 mg/kg/injection; type: functional, Mus musculus
[17] = system: P388; experiment: Compound was evaluated in vivo for antitumor activity after intraperitoneal administration against P388/L-PAM(14) for total dose at an optimal dose of 5 mg/kg/injection; type: functional, Mus musculus
[18] = system: P388; experiment: (§4) Compound was evaluated in vivo for antitumor activity after intraperitoneal administration against P388/L-PAM(14) for change in body weight at an optimal dose of 5 mg/kg/injection; type: functional, Mus musculus
[19] = system: P388; experiment: as §3; type: functional, Mus musculus; remark: listed apart in the source
[20] = system: P388; experiment: Compound was evaluated in vivo for antitumor activity after intraperitoneal administration against P388 (1313) for total dose at an optimal dose of 5 mg/kg/injection; type: functional, Mus musculus
[21] = system: P388; experiment: as §1; type: functional, Mus musculus; remark: listed apart in the source
[22] = system: P388; experiment: as §4; type: functional, Mus musculus; remark: listed apart in the source
[23] = system: P388; experiment: as §2; type: functional; settings: Mus musculus, P388, ip; remark: listed apart in the source
[24] = system: P388; experiment: Compound was evaluated in vivo for antitumor activity after intraperitoneal administration against P388 (1303) for total dose at an optimal dose of 5 mg/kg/injection; type: functional, Mus musculus
[25] = system: Mus musculus; experiment: Compound was evaluated in vivo for antitumor activity against colon adenocarcinoma after injecting the compound intraperitoneally for optimal dose; type: functional
[26] = system: Mus musculus; experiment: Compound was evaluated in vivo for antitumor activity against colon adenocarcinoma after injecting the compound intraperitoneally for median tumor burden; type: functional
[27] = system: Mus musculus; experiment: Compound was evaluated in vivo for antitumor activity against colon adenocarcinoma after injecting the compound intraperitoneally for percent T/C; type: functional
[28] = system: Mus musculus; experiment: Compound was evaluated in vivo for antitumor activity against colon adenocarcinoma after injecting the compound intraperitoneally for total dose.; type: functional
[29] = system: Mus musculus; experiment: Compound was evaluated in vivo for antitumor activity against colon adenocarcinoma after injecting the compound intraperitoneally for toxicity related death.; type: functional
[30] = system: P388; experiment: (§5) Compound was evaluated in vivo for antitumor activity after intraperitoneal administration against P388 (1303) for change in body weight at an optimal dose of 1 mg/kg/injection; type: functional, Mus musculus
[31] = system: P388; experiment: (§6) Compound was evaluated in vivo for antitumor activity after intraperitoneal administration against P388 (1303) for % increase in life span at an optimal dose of 1 mg/kg/injection; type: functional; settings: Mus musculus, P388, ip
[32] = system: P388; experiment: (§7) Compound was evaluated in vivo for antitumor activity after intraperitoneal administration against P388 (1303) for median day of death at an optimal dose of 1 mg/kg/injection; type: functional, Mus musculus
[33] = system: P388; experiment: as §5; type: functional, Mus musculus; remark: listed apart in the source
[34] = system: P388; experiment: as §6; type: functional; settings: Mus musculus, P388, ip; remark: listed apart in the source
[35] = system: P388; experiment: as §7; type: functional, Mus musculus; remark: listed apart in the source
[36] = system: P388; experiment: (§8) Compound was evaluated in vivo for antitumor activity after intraperitoneal administration against P388 (1303) for mortality range at an optimal dose of 1 mg/kg/injection; type: functional, Mus musculus
[37] = system: P388; experiment: (§9) Compound was evaluated in vivo for antitumor activity after intraperitoneal administration against P388 (1303) for tumor free survivors at an optimal dose of 1 mg/kg/injection; type: functional, Mus musculus
[38] = system: P388; experiment: Compound was evaluated in vivo for antitumor activity after intraperitoneal administration against P388/L-PAM for total dose at an optimal dose of 1 mg/kg/injection; type: functional, Mus musculus
[39] = system: P388; experiment: as §8; type: functional, Mus musculus; remark: listed apart in the source
[40] = system: P388; experiment: as §9; type: functional, Mus musculus; remark: listed apart in the source
[41] = system: P388; experiment: Compound was evaluated in vivo for antitumor activity after intraperitoneal administration against P388 (1303) for total dose at an optimal dose of 1 mg/kg/injection; type: functional, Mus musculus

## CCCC(=O)OCCNc1ncnc2c1C(=O)C(OC)=CC2=O
[1]
  IC50: 0.85 µg/mL and 2.66 µM

## N[C@@H](Cc1ccc(N(CCCl)CCCl)cc1)C(=O)O [MELPHALAN]
[2]
  Median day of death: 15
[3]
  Mortality: 31 days
[4]
  Survivors: 0
[5]
  Median day of death: 24
[6]
  Change in body weight: 0.1 g mouse-1
[7]
  ILS at 5 mg/kg: 118%
[8]
  Mortality: 34 days
[9]
  ILS at 5 mg/kg: 14%
[10]
  Median day of death: 16
[11]
  Change in body weight: 0.6 g mouse-1
[12]
  ILS at 1 mg/kg: 15%
[13]
  Survivors: 0
[14]
  Mortality: 34 days
[15]
  Total dose: 5 mg/kg
[16]
  Survivors: 0
[17]
  Total dose: 5 mg/kg
[18]
  Change in body weight: 0 g mouse-1
[19]
  Survivors: 0
[20]
  Total dose: 5 mg/kg
[21]
  Mortality: 19 days
[22]
  Change in body weight: 0.4 g mouse-1
[23]
  ILS at 5 mg/kg: 121%
[24]
  Total dose: 5 mg/kg

## COC(=O)C(Nc1ncnc2c1C(=O)C(OC)=CC2=O)C(C)C (configuration not stated)
[1]
  IC50: 0.825 µg/mL and 2.59 µM

## O=C1C(N2CC2)=C(N2CC2)C(=O)c2ncncc21
[1]
  IC50: 0.08 µM

## O=c1[nH]cc(F)c(=O)[nH]1 [FLUOROURACIL]
[25]
  Optimal dose: 70 mg/kg
[26]
  Tumor burden: 60 mg
[27]
  T/C: 14%
[28]
  Total dose: 140 mg/kg
[29]
  Toxicity: 0

## COC1=CC(=O)c2ncnc(NCCCN(C)C)c2C1=O
[1]
  IC50: 0.501 µg/mL and 1.73 µM

## COc1cccc2c1C(=O)c1c(O)c3c(c(O)c1C2=O)C[C@@](O)(C(C)=O)C[C@@H]3O[C@H]1C[C@H](N)[C@H](O)[C@H](C)O1 [DAUNORUBICIN]
[30]
  Change in body weight: 1.4 g mouse-1
[31]
  ILS at 1 mg/kg: 79%
[32]
  Median day of death: 18
[33]
  Change in body weight: 0.3 g mouse-1
[34]
  ILS at 1 mg/kg: 63%
[35]
  Median day of death: 19.5
[36]
  Mortality: 27 days
[37]
  Survivors: 0
[38]
  Total dose: 4 mg/kg
[39]
  Mortality: 20 days
[40]
  Survivors: 0
[41]
  Total dose: 4 mg/kg

## COC(=O)C(CC(C)C)NC(=O)C(CC(C)C)Nc1ncnc2c1C(=O)C(OC)=CC2=O (configuration not stated)
[1]
  IC50: 0.581 µg/mL and 1.3 µM

## CCN(CC)CCNc1ncnc2c1C(=O)C(OC)=CC2=O
[1]
  IC50: 0.281 µg/mL and 898 nM

## COC1=CC(=O)c2ncnc(NCCN(C)C)c2C1=O
[1]
  IC50: 0.316 µg/mL and 1.14 µM

## CN(CCCNc1ncnc2c1C(=O)C(N1CC1)=C(N1CC1)C2=O)CCCNc1ncnc2c1C(=O)C(N1CC1)=C(N1CC1)C2=O
[1]
  IC50: 0.0048 µM

## COc1cccc2c1C(=O)c1c(O)c3c(c(O)c1C2=O)C[C@@](O)(C(=O)CO)C[C@@H]3O[C@H]1C[C@H](N)[C@H](O)[C@H](C)O1 [DOXORUBICIN]
[1]
  IC50: 0.028 µg/mL and 48 nM

## CN(C)CCCNc1ncnc2c1C(=O)C(N1CCCCC1)=CC2=O
[1]
  IC50: 0.406 µg/mL and 1.17 µM

## CCN(CC)CCCNc1ncnc2c1C(=O)C(OC)=CC2=O
[1]
  IC50: 0.393 µg/mL and 1.24 µM

## COC1=CC(=O)c2ncnc(NCCCn3cnc4c(N)ncnc43)c2C1=O
[1]
  IC50: > 10 µg/mL and > 24.6 µM

## COC(=O)CNc1ncnc2c1C(=O)C(OC)=CC2=O
[1]
  IC50: 1.2 µg/mL and 4.26 µM

## COC1=CC(=O)c2ncnc(NCCO)c2C1=O
[1]
  IC50: 1.78 µg/mL and 7.13 µM

## CCN(CC)CCCC(C)Nc1ncnc2c1C(=O)C(OC)=CC2=O (configuration not stated)
[1]
  IC50: 0.435 µg/mL and 1.26 µM

## COC1=CC(=O)c2ncnc(OCCOCCOCCO)c2C1=O
[1]
  IC50: > 10 µg/mL and > 29.6 µM

## COC1=CC(=O)c2ncnc(NCCCN(C)CCCNc3ncnc4c3C(=O)C(OC)=CC4=O)c2C1=O
[1]
  IC50: 1.25 µM
